Experimental data: ChEMBL document CHEMBL4043093, “2-Oxo-3, 4-dihydropyrimido[4, 5-d]pyrimidinyl derivatives as new irreversible pan fibroblast growth factor receptor (FGFR) inhibitors” (Eur J Med Chem, 2017)

Key:
[1] = tested on: Mast/stem cell growth factor receptor Kit (Homo sapiens), P10721 [A829P]; assay: Inhibition of human partial length KIT A829P mutant (I571 to D952 residues) expressed in HEK293 cells assessed as residual activity at 1000 nM after 30 mins by Kinomescan method relative to control; type: cell-based
Method in brief: (§1)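 KINOMEscan binding panel of 456 kinases, with the test compound at a single concentration of 1 µM. Read-out is Percent Control.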

[2] = biological target: Serine/threonine-protein kinase TAO1 (Homo sapiens) (UniProt Q7L7X3); assay: Inhibition of wild-type human partial length TAOK1 (M1 to A320 residues) expressed in HEK293 cells assessed as residual activity at 1000 nM after 30 mins by Kinomescan method relative to control; type: cell-based
[3] = biological target: BMP-2-inducible protein kinase (Homo sapiens) (UniProt Q9NSY1); assay: Inhibition of wild-type human partial length BIKE (S34 to N329 residues) expressed in Escherichia coli BL21 assessed as residual activity at 1000 nM after 30 mins by Kinomescan method relative to control
[4] = biological target: Ephrin type-A receptor 5 (Homo sapiens) (UniProt P54756); assay: Inhibition of wild-type human partial length EPHA5 (T627 to V930 residues) expressed in Escherichia coli BL21 assessed as residual activity at 1000 nM after 30 mins by Kinomescan method relative to control
Sequence of Ephrin type-A receptor 5 (Homo sapiens) (P54756 whole entry, the tested form may be a part): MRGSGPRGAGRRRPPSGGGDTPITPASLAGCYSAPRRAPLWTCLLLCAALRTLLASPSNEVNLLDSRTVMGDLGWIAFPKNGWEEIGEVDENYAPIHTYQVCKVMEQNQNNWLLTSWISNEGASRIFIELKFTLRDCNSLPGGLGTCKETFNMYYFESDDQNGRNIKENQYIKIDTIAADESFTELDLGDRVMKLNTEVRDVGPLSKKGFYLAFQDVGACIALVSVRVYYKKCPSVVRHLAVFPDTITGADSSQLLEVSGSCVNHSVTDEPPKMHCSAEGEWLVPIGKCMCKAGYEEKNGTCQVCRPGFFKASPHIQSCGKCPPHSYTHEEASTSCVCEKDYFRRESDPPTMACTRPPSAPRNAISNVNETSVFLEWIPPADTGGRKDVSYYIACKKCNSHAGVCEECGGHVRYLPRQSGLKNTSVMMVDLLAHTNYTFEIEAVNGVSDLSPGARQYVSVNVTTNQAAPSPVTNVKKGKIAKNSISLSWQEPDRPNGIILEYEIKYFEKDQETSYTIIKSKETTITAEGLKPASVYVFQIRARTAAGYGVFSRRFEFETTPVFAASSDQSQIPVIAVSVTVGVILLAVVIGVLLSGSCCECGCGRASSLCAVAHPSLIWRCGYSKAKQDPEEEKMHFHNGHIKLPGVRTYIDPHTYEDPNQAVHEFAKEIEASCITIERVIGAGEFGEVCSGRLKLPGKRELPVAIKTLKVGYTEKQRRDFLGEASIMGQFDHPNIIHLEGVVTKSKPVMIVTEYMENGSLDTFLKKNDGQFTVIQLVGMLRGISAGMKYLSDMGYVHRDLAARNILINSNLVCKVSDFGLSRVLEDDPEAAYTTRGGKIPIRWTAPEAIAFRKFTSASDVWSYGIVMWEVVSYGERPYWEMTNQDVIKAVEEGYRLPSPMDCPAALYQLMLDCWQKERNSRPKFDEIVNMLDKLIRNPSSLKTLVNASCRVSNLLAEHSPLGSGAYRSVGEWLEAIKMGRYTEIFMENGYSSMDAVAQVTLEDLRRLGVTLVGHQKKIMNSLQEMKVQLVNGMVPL

[5] = biological target: Dual specificity testis-specific protein kinase 1 (Homo sapiens) (UniProt Q15569); assay: Inhibition of wild-type human full length TESK1 (R37 to S626 residues) expressed in Escherichia coli BL21 assessed as residual activity at 1000 nM after 30 mins by Kinomescan method relative to control
[6] = biological target: Serine/threonine-protein kinase tousled-like 1 (Homo sapiens) (UniProt Q9UKI8); assay: Inhibition of wild-type human partial length TLK1 (K447 to A754 residues) expressed in Escherichia coli BL21 assessed as residual activity at 1000 nM after 30 mins by Kinomescan method relative to control
[7] = biological target: Serine/threonine-protein kinase PLK4 (Homo sapiens) (UniProt O00444); assay: Inhibition of wild-type human partial length PLK4 (M1 to S273 residues) expressed in HEK293 cells assessed as residual activity at 1000 nM after 30 mins by Kinomescan method relative to control; type: cell-based
Sequence of Serine/threonine-protein kinase PLK4 (Homo sapiens) (O00444 whole entry, the tested form may be a part): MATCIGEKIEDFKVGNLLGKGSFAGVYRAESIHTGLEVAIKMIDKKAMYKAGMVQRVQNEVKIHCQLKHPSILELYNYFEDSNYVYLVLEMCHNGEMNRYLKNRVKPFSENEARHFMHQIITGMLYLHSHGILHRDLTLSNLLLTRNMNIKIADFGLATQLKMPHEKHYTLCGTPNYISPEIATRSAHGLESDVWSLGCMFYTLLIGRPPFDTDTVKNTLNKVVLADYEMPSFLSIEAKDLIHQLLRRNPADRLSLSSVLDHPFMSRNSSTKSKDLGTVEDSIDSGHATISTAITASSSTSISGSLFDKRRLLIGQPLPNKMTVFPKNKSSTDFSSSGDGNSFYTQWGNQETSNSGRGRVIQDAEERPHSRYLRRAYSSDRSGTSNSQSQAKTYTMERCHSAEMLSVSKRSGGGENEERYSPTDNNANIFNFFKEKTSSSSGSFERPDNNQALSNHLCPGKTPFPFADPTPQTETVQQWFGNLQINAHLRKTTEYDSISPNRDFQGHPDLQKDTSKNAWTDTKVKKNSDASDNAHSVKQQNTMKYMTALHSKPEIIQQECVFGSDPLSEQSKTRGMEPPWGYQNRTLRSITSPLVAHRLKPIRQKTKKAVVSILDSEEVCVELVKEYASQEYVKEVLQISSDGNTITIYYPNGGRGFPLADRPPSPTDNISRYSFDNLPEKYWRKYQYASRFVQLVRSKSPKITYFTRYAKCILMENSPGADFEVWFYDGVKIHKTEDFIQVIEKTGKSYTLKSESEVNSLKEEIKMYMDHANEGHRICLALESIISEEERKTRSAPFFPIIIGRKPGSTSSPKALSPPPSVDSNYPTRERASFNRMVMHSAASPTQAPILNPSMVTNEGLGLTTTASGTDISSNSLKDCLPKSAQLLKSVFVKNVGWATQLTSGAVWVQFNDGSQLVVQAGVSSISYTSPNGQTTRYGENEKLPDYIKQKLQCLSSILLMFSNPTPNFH

[8] = biological target: MAP kinase-interacting serine/threonine-protein kinase 2 (Homo sapiens) (UniProt Q9HBH9); assay: Inhibition of wild-type human partial length MKNK2 (G63 to S388 residues) expressed in HEK293 cells assessed as residual activity at 1000 nM after 30 mins by Kinomescan method relative to control; type: cell-based
[9] = biological target: G protein-coupled receptor kinase 3 (Homo sapiens) (UniProt P35626); assay: Inhibition of wild-type human full length GRK3 (M1 to L688 residues) expressed in HEK293 cells assessed as residual activity at 1000 nM after 30 mins by Kinomescan method relative to control; type: cell-based
Sequence of G protein-coupled receptor kinase 3 (Homo sapiens) (P35626 whole entry, the tested form may be a part): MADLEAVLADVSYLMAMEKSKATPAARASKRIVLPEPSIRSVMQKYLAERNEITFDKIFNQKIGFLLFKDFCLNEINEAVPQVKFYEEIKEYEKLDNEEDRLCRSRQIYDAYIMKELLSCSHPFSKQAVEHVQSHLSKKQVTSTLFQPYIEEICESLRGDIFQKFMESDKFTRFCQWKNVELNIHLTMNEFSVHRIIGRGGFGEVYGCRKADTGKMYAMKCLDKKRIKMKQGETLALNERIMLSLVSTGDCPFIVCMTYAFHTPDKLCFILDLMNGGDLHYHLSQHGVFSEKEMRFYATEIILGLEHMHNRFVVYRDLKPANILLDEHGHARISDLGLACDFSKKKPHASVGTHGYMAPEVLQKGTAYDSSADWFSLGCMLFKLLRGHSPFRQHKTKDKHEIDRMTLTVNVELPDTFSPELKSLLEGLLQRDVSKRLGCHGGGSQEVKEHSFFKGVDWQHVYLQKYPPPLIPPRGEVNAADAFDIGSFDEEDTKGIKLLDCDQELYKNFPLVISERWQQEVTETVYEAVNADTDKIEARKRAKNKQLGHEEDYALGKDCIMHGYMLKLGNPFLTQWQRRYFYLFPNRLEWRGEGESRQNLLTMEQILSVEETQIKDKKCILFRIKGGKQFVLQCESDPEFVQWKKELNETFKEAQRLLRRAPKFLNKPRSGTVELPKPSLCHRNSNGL
Method in brief: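 Single-concentration screen at 1 µM across a 456-kinase KINOMEscan panel. The read-out is Percent Control for each kinase.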

[10] = biological target: Serine/threonine-protein kinase 38 (Homo sapiens) (UniProt Q15208); assay: Inhibition of wild-type human partial length NDR1 (N33 to E449 residues) expressed in HEK293 cells assessed as residual activity at 1000 nM after 30 mins by Kinomescan method relative to control; type: cell-based
Sequence of Serine/threonine-protein kinase 38 (Homo sapiens) (Q15208 2-465 limits assumed): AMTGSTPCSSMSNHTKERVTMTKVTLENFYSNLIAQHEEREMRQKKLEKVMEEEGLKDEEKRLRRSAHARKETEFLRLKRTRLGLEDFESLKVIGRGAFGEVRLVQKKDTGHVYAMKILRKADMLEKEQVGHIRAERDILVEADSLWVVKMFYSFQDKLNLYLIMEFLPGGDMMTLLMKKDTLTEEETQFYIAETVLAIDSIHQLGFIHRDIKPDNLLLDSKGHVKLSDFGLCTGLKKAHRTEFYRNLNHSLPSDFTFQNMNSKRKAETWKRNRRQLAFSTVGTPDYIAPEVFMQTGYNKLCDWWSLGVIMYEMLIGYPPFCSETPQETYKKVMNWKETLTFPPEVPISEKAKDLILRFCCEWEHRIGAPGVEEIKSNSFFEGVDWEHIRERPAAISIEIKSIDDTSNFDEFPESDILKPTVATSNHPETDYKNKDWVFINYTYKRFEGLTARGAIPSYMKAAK

[11] = biological target: Mitogen-activated protein kinase kinase kinase 10 (Homo sapiens) (UniProt Q02779); assay: Inhibition of wild-type human partial length MLK2 (V52 to W380 residues) expressed in Escherichia coli BL21 assessed as residual activity at 1000 nM after 30 mins by Kinomescan method relative to control
[12] = biological target: Mitogen-activated protein kinase 13 (Homo sapiens) (UniProt O15264); assay: Inhibition of wild-type human full length p38-delta (M1 to L365 residues) expressed in Escherichia coli BL21 assessed as residual activity at 1000 nM after 30 mins by Kinomescan method relative to control
[13] = biological target: Tyrosine-protein kinase Lck (Homo sapiens) (UniProt P06239); assay: Inhibition of wild-type human partial length LCK (R207 to P509 residues) expressed in Escherichia coli BL21 assessed as residual activity at 1000 nM after 30 mins by Kinomescan method relative to control
[14] = biological target: Serine/threonine-protein kinase Nek1 (Homo sapiens) (UniProt Q96PY6); assay: Inhibition of wild-type human partial length NEK1 (M1 to K278 residues) expressed in Escherichia coli BL21 assessed as residual activity at 1000 nM after 30 mins by Kinomescan method relative to control
[15] = biological target: Serine/threonine-protein kinase Sgk2 (Homo sapiens) (UniProt Q9HBY8); assay: Inhibition of wild-type human partial length SGK2 (L54 to C427 residues) expressed in HEK293 cells assessed as residual activity at 1000 nM after 30 mins by Kinomescan method relative to control; type: cell-based
[16] = tested on: Mast/stem cell growth factor receptor Kit (Homo sapiens), P10721 [D816V]; assay: Inhibition of human partial length KIT D816V mutant (I571 to D952 residues) expressed in Escherichia coli BL21 assessed as residual activity at 1000 nM after 30 mins by Kinomescan method relative to control; method in brief: as §1
[17] = biological target: Mitogen-activated protein kinase kinase kinase 6 (Homo sapiens) (UniProt O95382); assay: Inhibition of wild-type human partial length ASK2 (M278 to R972 residues) expressed in HEK293 cells assessed as residual activity at 1000 nM after 30 mins by Kinomescan method relative to control; type: cell-based
[18] = biological target: Serine/threonine-protein kinase SIK3 (Homo sapiens) (UniProt Q9Y2K2); assay: Inhibition of wild-type human partial length QSK (A90 to L395 residues) expressed in HEK293 cells assessed as residual activity at 1000 nM after 30 mins by Kinomescan method relative to control; type: cell-based
Sequence of Serine/threonine-protein kinase SIK3 (Homo sapiens) (Q9Y2K2 whole entry, looked up, the tested form may be a part, canonical isoform): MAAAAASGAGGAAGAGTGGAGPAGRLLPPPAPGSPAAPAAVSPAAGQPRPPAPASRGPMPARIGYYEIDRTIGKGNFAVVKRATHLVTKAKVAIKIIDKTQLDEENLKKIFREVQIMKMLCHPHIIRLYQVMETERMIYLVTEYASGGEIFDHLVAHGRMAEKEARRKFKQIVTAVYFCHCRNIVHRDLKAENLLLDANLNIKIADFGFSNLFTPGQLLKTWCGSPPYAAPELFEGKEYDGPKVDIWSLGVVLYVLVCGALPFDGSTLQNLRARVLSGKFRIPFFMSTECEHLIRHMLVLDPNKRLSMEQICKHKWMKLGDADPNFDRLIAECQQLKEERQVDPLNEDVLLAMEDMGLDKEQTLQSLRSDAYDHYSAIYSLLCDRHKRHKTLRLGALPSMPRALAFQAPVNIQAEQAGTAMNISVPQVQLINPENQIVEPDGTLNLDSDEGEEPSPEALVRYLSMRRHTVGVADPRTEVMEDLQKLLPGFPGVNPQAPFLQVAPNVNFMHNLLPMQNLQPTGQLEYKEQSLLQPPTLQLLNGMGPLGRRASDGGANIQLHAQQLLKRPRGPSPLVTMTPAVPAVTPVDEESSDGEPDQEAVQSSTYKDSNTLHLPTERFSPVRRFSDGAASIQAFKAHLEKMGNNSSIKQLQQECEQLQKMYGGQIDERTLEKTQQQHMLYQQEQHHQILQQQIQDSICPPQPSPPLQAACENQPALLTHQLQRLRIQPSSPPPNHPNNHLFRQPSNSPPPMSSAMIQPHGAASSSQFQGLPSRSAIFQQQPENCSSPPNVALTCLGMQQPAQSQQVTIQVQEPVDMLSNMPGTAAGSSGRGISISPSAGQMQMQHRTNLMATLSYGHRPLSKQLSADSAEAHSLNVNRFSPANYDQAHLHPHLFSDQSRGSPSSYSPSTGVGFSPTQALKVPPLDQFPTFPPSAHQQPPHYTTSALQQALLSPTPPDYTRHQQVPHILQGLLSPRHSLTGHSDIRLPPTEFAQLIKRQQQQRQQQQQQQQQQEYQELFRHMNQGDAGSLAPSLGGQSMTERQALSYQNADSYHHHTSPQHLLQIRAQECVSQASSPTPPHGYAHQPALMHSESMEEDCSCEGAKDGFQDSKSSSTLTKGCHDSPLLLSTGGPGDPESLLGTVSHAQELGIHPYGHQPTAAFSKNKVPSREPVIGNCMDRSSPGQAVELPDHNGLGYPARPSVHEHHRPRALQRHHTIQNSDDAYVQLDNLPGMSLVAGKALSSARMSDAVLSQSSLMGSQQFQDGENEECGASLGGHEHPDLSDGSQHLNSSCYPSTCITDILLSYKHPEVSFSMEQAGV

[19] = biological target: Phosphorylase b kinase gamma catalytic chain, liver/testis isoform (Homo sapiens) (UniProt P15735); assay: Inhibition of wild-type human partial length PHKG2 (M1 to W300 residues) expressed in Escherichia coli BL21 assessed as residual activity at 1000 nM after 30 mins by Kinomescan method relative to control
[20] = biological target: Serine/threonine-protein kinase PAK 1 (Homo sapiens) (UniProt Q13153); assay: Inhibition of wild-type human partial length PAK1 (S149 to H545 residues) expressed in Escherichia coli BL21 assessed as residual activity at 1000 nM after 30 mins by Kinomescan method relative to control
[21] = biological target: Mitogen-activated protein kinase kinase kinase 9 (Homo sapiens) (UniProt P80192); assay: Inhibition of wild-type human partial length MLK1 (V88 to W426 residues) expressed in Escherichia coli BL21 assessed as residual activity at 1000 nM after 30 mins by Kinomescan method relative to control
[22] = biological target: Serine/threonine-protein kinase RIO2 (Homo sapiens) (UniProt Q9BVS4); assay: Inhibition of wild-type human partial length RIOK2 (M1 to D313 residues) expressed in HEK293 cells assessed as residual activity at 1000 nM after 30 mins by Kinomescan method relative to control; type: cell-based
Sequence of Serine/threonine-protein kinase RIO2 (Homo sapiens) (Q9BVS4 whole entry, looked up, the tested form may be a part): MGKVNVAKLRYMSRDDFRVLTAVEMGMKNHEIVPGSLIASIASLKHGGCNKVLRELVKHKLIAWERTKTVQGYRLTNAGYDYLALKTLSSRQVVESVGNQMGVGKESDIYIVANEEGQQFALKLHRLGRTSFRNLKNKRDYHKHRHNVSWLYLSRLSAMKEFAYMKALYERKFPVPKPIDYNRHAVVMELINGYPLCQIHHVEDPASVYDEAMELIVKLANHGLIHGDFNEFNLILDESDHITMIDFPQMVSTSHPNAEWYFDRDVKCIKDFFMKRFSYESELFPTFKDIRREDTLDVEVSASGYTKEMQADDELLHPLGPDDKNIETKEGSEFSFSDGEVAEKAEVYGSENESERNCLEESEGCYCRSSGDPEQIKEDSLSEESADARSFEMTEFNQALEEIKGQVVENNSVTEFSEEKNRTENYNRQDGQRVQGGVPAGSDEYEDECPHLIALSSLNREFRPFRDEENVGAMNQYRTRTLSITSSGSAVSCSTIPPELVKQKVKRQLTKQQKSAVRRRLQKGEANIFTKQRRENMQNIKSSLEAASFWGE

COc1cc(OC)c(Cl)c(N2Cc3cnc(Nc4ccc(F)cc4)nc3N(C3CCN(C(=O)/C=C/CN(C)C)CC3)C2=O)c1Cl
Activity [1]: 30% | Activity [2]: 13% | Activity [3]: 100% | Activity [4]: 100% | Activity [5]: 82% | Activity [6]: 100% | Activity [7]: 100% | Activity [8]: 86% | Activity [9]: 100% | Activity [10]: 100% | Activity [11]: 94% | Activity [12]: 90% | Activity [13]: 1.5% | Activity [14]: 73% | Activity [15]: 100% | Activity [16]: 41% | Activity [17]: 100% | Activity [18]: 100% | Activity [19]: 98% | Activity [20]: 100% | Activity [21]: 97% | Activity [22]: 100%
